Measured values: ChEMBL document CHEMBL3351601, “2-(4-Chlorobenzyl)-6-arylimidazo[2,1-b][1,3,4]thiadiazoles: synthesis, cytotoxic activity and mechanism of action” (Eur J Med Chem, 2014)
Activity calls are given as the source filed them. The calls are words filed in the database; no cut-off is given here.

Columns and labels:
[1] = system: HeLa; assay: Cytotoxicity against human HeLa cells after 72 hrs by Coulter counting method; assay type: functional, cell-based
In short: (§1)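 (5–7.5) × 10⁴ tumour cells per well with test compound. Proliferation ran 48 h for L1210 and 72 h for CEM and HeLa, at 37 °C in humidified CO₂. Cells counted in a Coulter counter. IC50 taken as the concentration that inhibited cell proliferation by 50%.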

[2] = system: L1210; assay: Cytotoxicity against mouse L1210 cells after 48 hrs by Coulter counting method; assay type: functional, cell-based; details: L1210, 48 h; in short: as §1
[3] = system: CCRF-CEM; assay: Cytotoxicity against human CEM cells after 72 hrs by Coulter counting method; assay type: cell-based; in short: as §1
[4] = system: REH; assay: Cytotoxicity against human REH cells after 48 to 72 hrs; assay type: functional, cell-based
In short: (§2)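 REH and K562 cells at 0.5 × 10⁵ cells/ml, given 0–10 μM compound, with a DMSO vehicle control. Read at 48 and 72 h by trypan blue dye exclusion (cells precultured 24 h before dosing) and by MTT. Three independent experiments, MTT in duplicate.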

[5] = system: K562; assay: Cytotoxicity against human K562 cells after 48 to 72 hrs; assay type: functional, cell-based; in short: as §2
[6] = system: L1210; assay: Ratio of melphalan IC50 to compound IC50 for mouse L1210 cells after 48 to 72 hrs by Coulter counter cell counting
[7] = system: HeLa; assay: Ratio of melphalan IC50 to compound IC50 for human HeLa cells after 48 to 72 hrs by Coulter counter cell counting
[8] = system: REH; assay: Cell cycle arrest in human REH cells at 0.1 to 1 uM after 48 hrs using propidium iodide by flow cytometry; assay type: functional, cell-based
In short: (§3)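 REH cells (0.5 × 10⁵ cells/ml) precultured 24 h, then exposed to 0, 0.1, 0.5 or 1 μM compound for 48 h. Harvested, fixed in 70% chilled ethanol, stained with propidium iodide, analysed by flow cytometry, at least 10,000 cells per sample. Phase distribution from histograms, two independent experiments.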

[9] = system: REH; assay: Induction of apoptosis in human REH cells assessed as early apoptotic cells at 1 uM after 48 hrs using propidium iodide/annexin-V by flow cytometry (reference value: 16.2 %); assay type: functional
In short: (§4)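 REH cells given 1 μM compound for 48 h alongside DMSO controls. Harvested, washed in PBS, resuspended in binding buffer (10 mM HEPES pH 7.4, 144 mM NaCl, 25 mM CaCl₂).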

[10] = system: REH; assay: Induction of apoptosis in human REH cells assessed as ROS production at 1 uM after 60 mins using H2DCFDA by flow cytometry (reference value: 0.11%); assay type: functional
[11] = system: REH; assay: Induction of apoptosis in human REH cells assessed as necrotic cells at 1 uM after 48 hrs using propidium iodide/annexin-V by flow cytometry (reference value: 2.5 %); assay type: functional; in short: as §4
[12] = system: REH; assay: Cell cycle arrest in human REH cells assessed as accumulation at sub-G1 phase at 0.1 to 1 uM after 48 hrs using propidium iodide by flow cytometry; assay type: functional, cell-based; in short: as §3
[13] = system: REH; assay: Induction of apoptosis in human REH cells assessed as DNA fragmentation at 0.5 uM after 48 hrs by agarose gel electrophoresis; assay type: functional, cell-based
In short: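 REH cells given 0, 0.1, 0.5, 1 and 5 μM for 48 h, DMSO vehicle control. Cells lysed in Triton X-100/proteinase K buffer at 55 °C for 5 h, then RNase (50 μg/ml) 1 h at 37 °C. DNA precipitated with sodium acetate/isopropanol and run on 2% agarose at 50 V for 3 h.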

[14] = system: REH; assay: Induction of apoptosis in human REH cells assessed as ROS production at 1 uM after 30 mins using H2DCFDA by flow cytometry (reference value: 0.11%); assay type: functional
[15] = system: REH; assay: Induction of apoptosis in human REH cells assessed as loss of mitochodrial membrane potential at 0.5 to 1 uM after 48 hrs using JC-1 staining by flow cytometry; assay type: functional, cell-based
In short: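 REH cells exposed to 0.5 or 1 μM compound for 48 h, then incubated with 0.5 μM JC-1 for 20 min at 37 °C, washed and read by flow cytometry. Green-to-red fluorescence ratio reported. 2,4-DNP as positive control, DMSO-treated cells as controls. Two independent experiments.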

[16] = system: REH; assay: Induction of apoptosis in human REH cells assessed as ROS production at 1 uM after 5 to 60 mins using H2DCFDA by flow cytometry (reference value: 0.11%); assay type: functional
[17] = system: REH; assay: Effect on cell cycle progression in human REH cells at 0.1 to 1 uM after 48 hrs using propidium iodide by flow cytometry; assay type: functional, cell-based; in short: as §3
[18] = system: REH; assay: Induction of apoptosis in human REH cells assessed as late apoptotic cells at 1 uM after 48 hrs using propidium iodide/annexin-V by flow cytometry (reference value: 8.7 %); assay type: functional; in short: as §4
[19] = system: REH; assay: Induction of apoptosis in human REH cells assessed as viable cells at 1 uM after 48 hrs using propidium iodide/annexin-V by flow cytometry (reference value: 72.6 %); assay type: functional; details: read-out: Activity; in short: as §4
[20] = system: REH; assay: Induction of apoptosis in human REH cells assessed as ROS production at 1 uM after 5 mins using H2DCFDA by flow cytometry (reference value: 0.11%); assay type: functional
[21] = Ratio of melphalan IC50 to compound IC50 for human CEM cells after 48 to 72 hrs by Coulter counter cell counting; details: CCRF-CEM (CEM) cells
[22] = system: REH; assay: Cytotoxicity against human REH cells at 0.5 uM after 48 hrs using ethidium bromide staining by live-dead assay relative to 293T cells; assay type: functional
In short: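 REH and 293T cells seeded at 1 × 10^5/ml, exposed to 0.5 μM compound for 48 h; DMSO vehicle control. Harvested cells stained with ethidium bromide (5 μg/ml), which enters membrane-compromised dead cells, and dead fraction quantified by flow cytometry. REH cultured in RPMI1640, 293T in DMEM, both with 10% FBS, penicillin/streptomycin, 37 °C, 5% CO2.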

[23] = system: REH; assay: Induction of apoptosis in human REH cells assessed as ROS production at 1 uM after 15 mins using H2DCFDA by flow cytometry (reference value: 0.11%); assay type: functional

Row | Compound | IC50 [1] [µM] | IC50 [2] [µM] | IC50 [3] [µM] | other results
1 | Clc1ccc(Cc2nn3c(Br)c(-c4ccc(Br)cc4)nc3s2)cc1 | 188 | > 250 | 238 | –
2 | O=Cc1c(-c2ccc(Br)cc2)nc2sc(Cc3ccc(Cl)cc3)nn12 | 4.2 | 4.6 | 4 | –
3 | N#CSc1c(-c2ccc([N+](=O)[O-])cc2)nc2sc(Cc3ccc(Cl)cc3)nn12 | 16 | 50 | 20 | –
4 | O=[N+]([O-])c1ccc(-c2cn3nc(Cc4ccc(Cl)cc4)sc3n2)cc1 | > 250 | 214 | > 250 | –
5 | O=[N+]([O-])c1ccc(-c2nc3sc(Cc4ccc(Cl)cc4)nn3c2Br)cc1 | > 250 | 94 | 73 | –
6 | COc1ccc(-c2cn3nc(Cc4ccc(Cl)cc4)sc3n2)cc1 | > 250 | 38 | > 250 | –
7 | Clc1ccc(Cc2nn3c(Br)c(-c4ccccc4)nc3s2)cc1 | > 250 | > 250 | > 250 | –
8 | COc1ccc(-c2nc3sc(Cc4ccc(Cl)cc4)nn3c2SC#N)cc1 | 9 | 16 | 10 | –
9 | Cc1ccc(-c2nc3sc(Cc4ccc(Cl)cc4)nn3c2Br)cc1 | > 250 | > 250 | > 250 | –
10 | Cc1ccc(-c2nc3sc(Cc4ccc(Cl)cc4)nn3c2SC#N)cc1 | 22 | 32 | 22 | –
11 | O=Cc1c(-c2ccc(F)cc2)nc2sc(Cc3ccc(Cl)cc3)nn12 | 20 | 20 | 17 | –
12 | c1ccc([C@H]2CN3CCSC3=N2)cc1 [LEVAMISOLE] | 250 | 206 | > 250 | –
13 | O=c1oc2ccccc2cc1-c1nc2sc(Cc3ccc(Cl)cc3)nn2c1Br | 4.5 | 5.2 | 3.7 | –
14 | Clc1ccc(Cc2nn3cc(-c4ccc(Cl)cc4Cl)nc3s2)cc1 | 109 | 247 | > 250 | –
15 | COc1ccc(-c2nc3sc(Cc4ccc(Cl)cc4)nn3c2C=O)cc1 | 6 | 5.3 | 3.8 | –
16 | N#CSc1c(-c2ccc(Cl)cc2)nc2sc(Cc3ccc(Cl)cc3)nn12 | 20 | 49 | 30 | –
17 | N#CSc1c(-c2ccc(Br)cc2)nc2sc(Cc3ccc(Cl)cc3)nn12 | 22 | 81 | 61 | –
18 | N#CSc1c(-c2cc3ccccc3oc2=O)nc2sc(Cc3ccc(Cl)cc3)nn12 | 1 | 1.3 | 1.4 | IC50 [4]: 6.2 µM; IC50 [5]: 3.1 µM
19 | N[C@@H](Cc1ccc(N(CCCl)CCCl)cc1)C(=O)O [MELPHALAN] | – | – | 1.4 | –

Row | Compound | IC50 [1] [µM] | IC50 [2] [µM] | IC50 [3] [µM] | other results
20 | Clc1ccc(Cc2nn3c(Br)c(-c4ccc(Cl)cc4)nc3s2)cc1 | > 250 | > 250 | > 250 | –
21 | O=Cc1c(-c2cc3ccccc3oc2=O)nc2sc(Cc3ccc(Cl)cc3)nn12 | 0.9 | 0.89 | 0.75 | Ratio IC50 [6]: 3; Ratio IC50 [7]: 3; Activity [8]: inactive; Activity [9]: 21.5%; Activity [10]: 0.16%; Activity [11]: 9.1%; Activity [12]: Active; Activity [13]: Active; Activity [14]: 0.13%; Activity [15]: Active; Activity [16]: 36.99%; IC50 [4]: 0.67 µM; Activity [17]: inactive; Activity [18]: 14.6%; viability at 1 µM [19]: 54.8%; Activity [20]: 0.16%; selectivity ratio [21]: 3; IC50 [5]: 0.9 µM; fold change (FC) [22]: 6; Activity [23]: 0.12%
22 | O=c1oc2ccccc2cc1-c1cn2nc(Cc3ccc(Cl)cc3)sc2n1 | > 10 | > 10 | > 10 | –
23 | O=Cc1c(-c2ccccc2)nc2sc(Cc3ccc(Cl)cc3)nn12 | 45 | 20 | 22 | –
24 | O=Cc1c(-c2ccc(Cl)cc2Cl)nc2sc(Cc3ccc(Cl)cc3)nn12 | 64 | 82 | 79 | –
25 | Clc1ccc(Cc2nn3c(Br)c(-c4ccc(Cl)cc4Cl)nc3s2)cc1 | 118 | 31 | 106 | –
26 | Clc1ccc(Cc2nn3cc(-c4ccc(Cl)cc4)nc3s2)cc1 | 95 | > 250 | > 250 | –
27 | COc1ccc(-c2nc3sc(Cc4ccc(Cl)cc4)nn3c2Br)cc1 | 66 | 63 | 58 | –
28 | N#CSc1c(-c2ccc(F)cc2)nc2sc(Cc3ccc(Cl)cc3)nn12 | 20 | 23 | 24 | –
29 | N#CSc1c(-c2ccccc2)nc2sc(Cc3ccc(Cl)cc3)nn12 | 12 | 24 | 14 | –
30 | Fc1ccc(-c2cn3nc(Cc4ccc(Cl)cc4)sc3n2)cc1 | > 250 | > 250 | > 250 | –
31 | Cc1ccc(-c2nc3sc(Cc4ccc(Cl)cc4)nn3c2C=O)cc1 | 21 | 23 | 17 | –
32 | Clc1ccc(Cc2nn3cc(-c4ccc(Br)cc4)nc3s2)cc1 | > 250 | > 250 | > 250 | –
33 | Cc1ccc(-c2cn3nc(Cc4ccc(Cl)cc4)sc3n2)cc1 | > 250 | > 250 | > 250 | –
34 | O=Cc1c(-c2ccc(Cl)cc2)nc2sc(Cc3ccc(Cl)cc3)nn12 | 16 | 15 | 5.8 | –
35 | N#CSc1c(-c2ccc(Cl)cc2Cl)nc2sc(Cc3ccc(Cl)cc3)nn12 | 18 | 49 | 46 | –
36 | Clc1ccc(Cc2nn3cc(-c4ccccc4)nc3s2)cc1 | > 250 | > 250 | > 250 | –
37 | Fc1ccc(-c2nc3sc(Cc4ccc(Cl)cc4)nn3c2Br)cc1 | > 250 | > 250 | > 250 | –
38 | O=Cc1c(-c2ccc([N+](=O)[O-])cc2)nc2sc(Cc3ccc(Cl)cc3)nn12 | 17 | 15 | 13 | –
